# Compound activity deposited in PubChem by The Scripps Research Institute Molecular Screening Center.
# LEDGF integ inh: blockers of LEDGF/p75-dependent integrase strand transfer – biochemical, TR-FRET, high throughput, primary screen; inhibition, % at 3.7 µM; AID 743269, 2014; 370,000 tested, 0.64% active; HIV-1 integrase (with human LEDGF/p75); TR-FRET IN-LEDGF/p75 DNA integration, Eu/Cy5;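 active = inhibition above the screen-wide mean plus 3 SD, cut at about 13% in these data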;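 also: signal is the Cy5 over europium emission ratio at 671 and 618 nm; 0% = plate median of compound wells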
# UHRF1 binding: UHRF1 methylated DNA binding inhibitors, primary screen, counter-screen for MBD2 inhibitor project, biochemical, TR-FRET, human UHRF1, single concentration | E3 ubiquitin-protein ligase UHRF1 (Homo sapiens), Q96T88 | UHRF1 binding to methylated oligo | inhibition, % at 4.4 µM | 370,000 tested, 0.75% active; in the data active = inhibition above about 21%;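 also: UHRF1 SRA domain binding a hemimethylated CpG hairpin DNA probe; 0% = median of test compound wells and 100% = reference inhibitor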
# Target sequence (Q96T88 whole entry, looked up, the tested form may be a part): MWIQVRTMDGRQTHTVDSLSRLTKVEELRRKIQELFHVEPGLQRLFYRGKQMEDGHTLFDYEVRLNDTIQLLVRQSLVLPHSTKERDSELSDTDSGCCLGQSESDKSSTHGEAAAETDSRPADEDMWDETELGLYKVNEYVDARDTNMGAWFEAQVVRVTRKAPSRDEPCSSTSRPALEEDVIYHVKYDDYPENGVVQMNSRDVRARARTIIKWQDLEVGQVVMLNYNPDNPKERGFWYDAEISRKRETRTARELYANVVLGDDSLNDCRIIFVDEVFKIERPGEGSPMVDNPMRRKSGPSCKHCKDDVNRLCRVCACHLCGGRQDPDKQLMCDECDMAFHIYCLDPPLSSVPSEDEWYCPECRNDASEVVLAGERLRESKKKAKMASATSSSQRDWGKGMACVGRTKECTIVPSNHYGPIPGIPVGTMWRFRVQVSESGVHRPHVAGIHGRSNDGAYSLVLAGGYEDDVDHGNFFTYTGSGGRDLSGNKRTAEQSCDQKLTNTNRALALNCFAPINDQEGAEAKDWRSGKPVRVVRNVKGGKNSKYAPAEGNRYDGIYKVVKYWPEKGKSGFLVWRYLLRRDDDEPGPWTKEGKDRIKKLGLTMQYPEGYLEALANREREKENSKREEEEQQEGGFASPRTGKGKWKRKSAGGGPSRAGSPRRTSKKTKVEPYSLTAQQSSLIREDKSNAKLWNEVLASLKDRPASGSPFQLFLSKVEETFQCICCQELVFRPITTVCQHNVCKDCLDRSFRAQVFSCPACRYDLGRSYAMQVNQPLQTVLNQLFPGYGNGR
# TDP2 absorb: human TDP2 enzyme inhibitors, primary screen, biochemical, epi absorbance, recombinant enzyme | Tyrosyl-DNA phosphodiesterase 2 (Homo sapiens), O95551 | T5PNP hydrolysis, p-nitrophenol absorbance 415 nm | inhibition, % at 12.8 µM | 370,000 tested, 0.34% active;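 active = inhibition above the mean of all tested compounds plus 3 SD, set per campaign, cut at about 25% in these data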;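 also: 0% = DMSO with enzyme and 100% = buffer with substrate but no TDP2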
#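 Assay system: recombinant human TDP2 / Reagent: T5PNP substrate at 5 mM, a TopII-DNA adduct mimic / Measured by: epi absorbance from released p-nitrophenol / Evaluation: % inhibition relative to enzyme-containing and enzyme-free wells / Control set: enzyme-free and DMSO wells / Replicates: each compound tested once, singlicate / Schedule: enzyme reaction with compound for 2 h at 37 °C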
# Rin1 Abl inh: inhibitors of Rin1-Abl protein binding, primary screen, biochemical, TR-FRET. Tyrosine-protein kinase ABL1 (Homo sapiens) + Ras and Rab interactor 1 (Homo sapiens), …. inhibition, % at 7.35 µM. 360,000 tested, 0.4% active. AID 588664, 2011; in the data active = inhibition above about 5%, passing the limit was not always enough
# MBD2 inh: inhibitors of MBD2 binding to methylated DNA, primary screen, biochemical, TR-FRET, DNA-binding domain, human. Methyl-CpG-binding domain protein 2 (Homo sapiens), Q9UBB5. MBD2 binding to methylated oligonucleotide. inhibition, % at 4.4 µM. 370,000 tested, 0.31% active. AID 686964, 2013; in the data active = inhibition above about 13%
# * = called active by the depositor; . = not tested or not shown; ! = not active in a repeat. Rows were chosen to be rich in hits. Some 1.9% of all compounds tested hit in one or more screens of this group.
SMILES,LEDGF integ inh,UHRF1 binding,TDP2 absorb,Rin1 Abl inh,MBD2 inh
Cc1cc(NC(=O)Cn2ccc([N+](=O)[O-])n2)no1,-2,23*,-6,-1,0
Cc1[nH]n(-c2cccc(Cl)c2)c(=O)c1-c1ccccc1,-1,39*,-10,1,-3
O=C(O)CCN(Cc1ccccc1)S(=O)(=O)c1ccccc1Cl,1,22*,9,-6,7
CCOC(=O)N1CCN(C(=O)C[C@H]2C[C@@]3(C(=O)OC)C(=C[C@H](C(C)C)O[C@@H]3C3CC3)N(CCC3=CCCCC3)C2=O)CC1,0,0,4,.,1
CCCCC(C(=O)NC(=O)NCc1ccccc1)N1C(=O)c2ccccc2C1=O (configuration not stated),2,23*,10,-4,12
C#CCOCCOCCOCCNc1nc(N2CCOCC2)nc(N2CCN(C(=O)CCCCCCCCCCNC(=O)[C@@H]([C@H](C)CC)n3cc(CCCCCN)nn3)CC2)n1,6,22*,22,3,8
CN1CCN(S(=O)(=O)c2cc(C(F)(F)F)ccc2Cl)CC1,-2,31*,6,-2,1
CC(C)CC1Nc2ncnc(N3CCOCC3)c2N(Cc2ccccc2)C1=O (configuration not stated),2,0,-2,0,1
C[C@@H]1OCN(C)[C@H]2C[C@H]3c4[nH]c5cccc(-c6cccc(F)c6)c5c4CCN3C(=O)[C@@H]12,-4,0,-1,.,0
CC(C)COc1ccc(C(=O)N/N=C/c2ccoc2)cc1,0,30*,-4,1,-2
Cc1ccc(S(=O)(=O)N2CCCCC2)cc1NC(=O)COC(=O)c1ccc(O)cc1,-2,34*,3,2,-1
C=CCN1[C@H](C#N)[C@@H](c2ccc(C#Cc3cccnc3)cc2)[C@H]1CO,4,15,11,.,9
Cc1ccc2nc(-c3ccc(NC(=O)CSc4nnc(-c5cc(-c6ccc(F)cc6)n[nH]5)n4N)cc3)sc2c1,1,-2,9,.,2
C=CC[C@H]1c2ccccc2[C@H]2N3N=Cc4ccccc4[C@H]3[C@H](CCc3ccccc3)C(=O)N2N1C(=O)c1ccccc1,4,4,-16,.,-5
CCOc1ccc(-n2c(SCC(=O)Nc3cccc4ccccc34)nnc2-c2cccs2)cc1,-1,3,-9,.,4
COc1ccc(C(=O)OCC(=O)NC2CCCCCC2)cc1OC,-1,3,-2,3,3
COc1cc(C(=O)N2CCN(S(=O)(=O)c3cccs3)CC2)cc(OC)c1C,0,24*,4,1,7
O=C(NN=Cc1ccc(O)c(O)c1)c1ccccc1,.,.,.,7,.
Cc1ccccc1CN1CCCCC(NC(=O)c2ccc(F)c(F)c2)C1=O (configuration not stated),0,-2,4,.,1
CC(C)(C)OC(=O)N1CCC(CNC(=O)c2ccc(F)cc2F)CC1,3,23*,18,3,-6
Cc1ccc2nc(-c3ccc(Cl)cc3)c(CC3CCCCC3)n2c1,-6,21*,6,4,9
CCOc1ccccc1NC(=O)COC(=O)C1CCC1,3,1,-20,3,-2
Cc1[nH]c2ccccc2c1SCC(=O)N1CCC(C)CC1,-1,25*,7,3,2
COC(=O)C[C@@H]1CC[C@H]2[C@@H](COc3ccc(NC(=O)Nc4ccccc4C)cc3C(=O)N2C)O1,-2,0,4,.,-5
C=C(C)Cn1c(N(CCO)Cc2ccccc2)nc2c1c(=O)[nH]c(=O)n2C,4,84*,11,-1,3
SMILES,LEDGF integ inh,UHRF1 binding,TDP2 absorb,Rin1 Abl inh,MBD2 inh
COc1cccc(NC(=O)C2CCCN2C(=O)Nc2cccc3c2OCO3)c1 (configuration not stated),4,-2,-4,.,-6
CC(C)N(CC#CCC(O)(c1ccccc1)C1CCCC1)CCO (configuration not stated),2,28*,-1,1,11
CCN(CC)CC(C)OC(=O)COc1ccc(OC)cc1 (configuration not stated),3,24*,-5,-5,-3
Cc1ccc(C(=O)N2CCN(c3ccc(NC(=O)c4cc(C)cc(C)c4)cc3)CC2)cc1,1,-1,4,-1,0
O=C1CC(N2CCOCC2)=NC(=O)N1c1ccc(Br)cc1,0,1,1,.,2
COCCN=C1S/C(=C\c2cc(C)n(-c3ccc(F)cc3F)c2C)C(=O)N1C,-2,2,1,.,4
O=C(c1cc(-c2ccncc2)nc2ccccc12)N1CCOCC1,-5,4,-10,1,-2
Cc1nc2sc(C(=O)NCc3nccs3)c(N)c2c(C)c1Cl,2,-1,2,.,-6
CN(C)CCCN(C(=O)c1ccco1)c1nc(-c2ccc(Cl)cc2)cs1,3,81*,-1,-4,0
CS(=O)(=O)c1sc2nc(-c3cccs3)cc(-c3ccccc3)c2c1N,20*,-3,-1,-4,-1
COc1cc(C(=S)N2CCCCC2)ccc1OCC(=O)N1CCCC1,-3,-3,5,-1,1
CC1=C(C(=O)N(C)C)CC(CC(=O)NCCc2ccccn2)C(=O)N1CCCN1CCCC1=O (configuration not stated),-7,25*,6,-2,3
CC(=O)c1cc(-c2cccc(CO)c2)c(=O)n2c1CCC2,1,0,11,.,4
Cc1cc(NC(=O)CCCC(=O)NCc2cccs2)no1,5,25*,11,-5,12
COc1ccc(NC(=O)COC(=O)CCc2ccc(S(=O)(=O)N3CCOCC3)cc2)cc1Cl,-3,95*,-11,5,5
O=C(NCC1COc2ccccc2O1)c1ccc(NC(=O)c2cccc(F)c2)cc1 (configuration not stated),1,0,14,.,0
Cc1cc(NS(=O)(=O)c2ccc(NC(=O)Cc3ccc(Cl)c(Cl)c3)cc2)on1,6,0,-15,.,6
Cn1c(=O)c2cc(NCc3ccccc3)nnc2n(C)c1=O,13,3,75*,-6,-7
Cc1cccc(C)c1NC(=O)COc1ccc2c(C)c(Cc3ccccc3)c(=O)oc2c1C,-2,64*,6,-5,2
Cc1cccc(N2CCN(Cc3oc(CO)cc(=O)c3O)CC2)c1C,-4,-2,-8,0,0
O=C1NCCN(CC2CCN(CCc3ccc(Cl)c(Cl)c3)CC2)C1=O,8,24*,4,-5,11
